Here are results for eight compounds from ChEMBL document CHEMBL3414523, “FimH antagonists: bioisosteres to improve the in vitro and in vivo PK/PD profile” (J Med Chem, 2015).

Converted amounts (≈) assume the structure as drawn.

Series [1] can be described thus: physchem. The settings on record: octanol/water, pH 7.4.
Series [2] in a line: Plasma protein binding in human by equilibrium dialysis method. The settings on record: read-out: PPB (converted). The class given is ADME, cell-free. Background: In equilibrium dialysis only unbound substance equilibrates across the membrane.
The nature of series [3]: Cmax in urine of C3H/HeN mouse at 0.625 mg/kg, iv. The class given is ADME, organism-based. Also on record: dose 0.625 mg/kg, route intravenous.
The test system of series [4] is Mus musculus. Briefly: Half life in C3H/HeN mouse at 0.625 mg/kg, iv. It counts as ADME, organism-based. The arrangement: dose 0.625 mg/kg, route intravenous. The settings on record: in vivo.
Series [5] deals with Mus musculus. Briefly: Volume of distribution in C3H/HeN mouse at 0.625 mg/kg, iv. The class given is ADME, organism-based. The arrangement: dose 0.625 mg/kg, route intravenous. The settings on record: in vivo.
A short description of series [6]: Total clearance in C3H/HeN mouse at 0.625 mg/kg, iv. The class given is ADME, organism-based. Also on record: dose 0.625 mg/kg, route intravenous. The settings on record: in vivo.
Series [7] is described as follows: Apparent permeability across basolateral to apical side in human Caco2 cells by LC/MS analysis. The settings on record: Caco-2. In general terms: Passage across Caco-2 layers is used to estimate intestinal permeability.
Series [8] in a line: Displacement of n-heptyl 2-deoxy-alpha-D-mannopyranoside from Escherichia coli recombinant 6-His-tagged FimH CRD expressed in Escherichia coli HM125 after 20 mins by isothermal titration calorimetry. In general terms: In ITC the heat of successive injections is recorded.
In series [9] the test system is Escherichia coli. The experiment in a line: Antimicrobial activity against Escherichia coli UTI89 infected in C3H/HeN mouse urinary tract infection model assessed as bacterial load reduction in bladder at 1.25 mg/kg, po administered 40 mins prior to infection measured after 3 hrs (reference value: 6.6 log10 CFU). It counts as functional.
Series [10] is described as follows: Displacement of fluorescently labeled 3'-chloro-N-(2-(3-(3',6'-dihydroxy-3-oxo-3H-spiro[isobenzofuran-1,9'-xanthene]-5-yl)thioureido)ethyl)-4'-((2R,3S,4S,5S,6R)-3,4,5-trihydroxy-6-(hydroxymethyl)tetrahydro-2H-pyran-2-yloxy)biphenyl-4-carboxamide from Escherichia coli recombinant 6-His-tagged FimH CRD expressed in Escherichia coli HM125 after 24 hrs by fluorescence polarization assay. Put shortly: (§1)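 Competitive fluorescence polarization with His6-tagged FimH CRD (thrombin cleavage site) and fixed fluorescent reporter ligand, 24 h incubation to reach equilibrium; polarized excitation 485 nm, emission 528 nm on a plate reader. IC50 from four-parameter nonlinear least-squares fit, converted to KD by a modified Cheng–Prusoff equation accounting for ligand depletion.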

Series [11] relates to Escherichia coli. Briefly: Antimicrobial activity against Escherichia coli UTI89 infected in C3H/HeN mouse urinary tract infection model assessed as bacterial load reduction in kidney at 10 mg/kg, po formulated with 5% DMSO in PBS containing 1% Tween 80 administered 40 mins prior to infection measured after 3 hrs relative to control. It counts as functional.
The subject of series [12] is Escherichia coli. Briefly: Antimicrobial activity against Escherichia coli UTI89 infected in C3H/HeN mouse urinary tract infection model assessed as bacterial load reduction in bladder at 10 mg/kg, po formulated with 5% DMSO in PBS containing 1% Tween 80 administered 40 mins prior to infection measured after 3 hrs relative to control. The class given is functional.

Series [13] is described as follows: Initial plasma concentration in C3H/HeN mouse at 0.625 mg/kg, iv. It counts as ADME, organism-based. The arrangement: dose 0.625 mg/kg, route intravenous.
The nature of series [14]: Apparent permeability across apical to basolateral side in human Caco2 cells by LC/MS analysis. The settings on record: Caco-2.
In series [15] the test system is Escherichia coli. Briefly: Antimicrobial activity against Escherichia coli UTI89 infected in C3H/HeN mouse urinary tract infection model assessed as bacterial load reduction in kidney at 1.25 mg/kg, po administered 40 mins prior to infection measured after 3 hrs (reference value: 6 log10 CFU). It counts as functional.
The nature of series [16]: Half life in rat liver microsomes at 2 uM after 10 mins by LC/MS/MS analysis. The note with it: liver microsomes.
Series [17] in a line: AUC (0 to infinity) in C3H/HeN mouse at 0.625 mg/kg, iv. It counts as ADME, organism-based. The note with it: plasma. The arrangement: time infinity, dose 0.625 mg/kg, route intravenous.
For series [18], the system named is Escherichia coli. Briefly: Inhibition of adhesion of Escherichia coli UTI89 clinical isolate to human 5637 cells assessed as MAC90 after 10 mins by flow cytometry. It counts as functional.
Series [19] in a line: physchem. The settings on record: buffer, pH 7.4.
Series [20] can be described thus: Initial plasma concentration in C3H/HeN mouse at 50 mg/kg, iv. The class given is ADME, organism-based. Also on record: dose 50 mg/kg, route intravenous.
Series [21] has as its system Mus musculus. The experiment in a line: Half life in C3H/HeN mouse at 50 mg/kg, iv. It counts as ADME, organism-based. Also on record: dose 50 mg/kg, route intravenous. The note with it: in vivo.
The nature of series [22]: Cmax in urine of C3H/HeN mouse at 50 mg/kg, iv. The class given is ADME, organism-based. Also on record: dose 50 mg/kg, route intravenous.
In series [23] the test system is Mus musculus. The experiment in a line: Total clearance in C3H/HeN mouse at 50 mg/kg, iv. Also on record: dose 50 mg/kg, route intravenous. The note with it: in vivo. The class given is ADME, organism-based.
Series [24] can be described thus: AUC (0 to infinity) in C3H/HeN mouse at 50 mg/kg, iv. The class given is ADME, organism-based. Also on record: time infinity, dose 50 mg/kg, route intravenous. The note with it: plasma.
Series [25] deals with Mus musculus. Briefly: Volume of distribution in C3H/HeN mouse at 50 mg/kg, iv. The class given is ADME, organism-based. Also on record: dose 50 mg/kg, route intravenous. The note with it: in vivo.
Series [26] can be described thus: Dissociation constant, pKa of the compound by NMR spectroscopy. The class given is physicochemical.
The nature of series [27]: Binding affinity to Escherichia coli recombinant 6-His-tagged FimH CRD expressed in Escherichia coli HM125 after 24 hrs by competitive fluorescence polarization assay. In a few lines:
as §1

The logD is the decadic logarithm of the distribution of all forms, ionised or not, between an organic phase and buffer at a given pH. As usually defined, the Cmax is the highest concentration seen after dosing. For orientation: Vz means the apparent volume that relates the amount in the body to the concentration in plasma or blood. The low end stands for confinement near the circulation, the high end for extensive tissue distribution. For orientation: clearance means a measure of how efficiently the substance is removed, as volume per time. Lower therefore signals a low capacity for elimination. As a reminder, the Papp B→A is the apparent permeability from the basolateral to the apical side of a cell layer. What is called Kd is the constant that tells how readily two partners part at equilibrium. What is called Papp A→B is the apparent permeability from the apical to the basolateral side of a cell layer. The term half-life denotes the time needed for the level to fall by half in the phase considered. Low values mean fast loss, high ones slow loss. As usually defined, the AUC(0-inf) is the area under the concentration-time curve extrapolated to infinity. The low end stands for less exposure, the high end for more exposure. What is called solubility (kinetic) is solubility judged after dilution from a stock solution rather than from solid. As usually defined, the pKa is the pH at which an ionisable group is half protonated. Low values mean a stronger acid or weaker base, high ones a weaker acid or stronger base.

With `N#Cc1ccc(-c2ccc(O[C@H]3O[C@H](CO)[C@@H](O)[C@H](O)[C@@H]3O)c(Cl)c2)cc1`, the log distribution coefficient (logD) at 2 h, 1 µM in series [1] was found to be 2.1. Besides, the fraction unbound in [2] was 0.11. The Cmax in series [3] worked out at 10 µg/mL. In series [4], the t1/2 worked out at 0.17 h. The compound further returned a Vz in [5] of 52.8 mL. For the same compound, the clearance in series [6] is 3.63 mL/min. In addition, in series [7], the apparent permeability from basolateral to apical (Papp B→A) stood at 22.1 ×10⁻⁶ cm/s. For the same compound, the Kd in [8] was 1.3 nM; in [10] it was less than 1 nM. In addition, the log10cfu in series [9] is reported as 1.78; in series [11], 1.04; in series [12], 2.68; in series [15] it was 1.07. In addition, in series [13], the C0 amounted to 0.36 µg/mL. In addition, the apical-to-basolateral permeability (Papp A→B) in [14] came out at 2.2 ×10⁻⁶ cm/s. This compound also displayed a half-life at 10 min, 2 µM in [16] of more than 1 h. The area under the curve AUC(0-inf) in series [17] worked out at 70 ng·h/mL. Further, the Activity in series [18] is 0.094 µg/mL. The compound also displayed a solubility (kinetic) at 15 h, 500 µM in [19] of 192 µg/mL (≈ 490 µM).
`NC(=O)c1ccc(-c2ccc(O[C@H]3O[C@H](CO)[C@@H](O)[C@H](O)[C@@H]3O)cc2)cc1` had a log distribution coefficient (logD) at 2 h, 1 µM in series [1] of 0.5. Besides, in series [7], the basolateral-to-apical permeability (Papp B→A) stood at 0.61 ×10⁻⁶ cm/s. Moreover, in series [10], the Kd came out at 2.8 nM. In addition, in [14], the apical-to-basolateral permeability (Papp A→B) was 0.12 ×10⁻⁶ cm/s. This compound also had a solubility (kinetic) at 15 h, 500 µM in series [19] of 12 µg/mL (≈ 32 µM).
With `CNC(=O)c1ccc(-c2ccc(O[C@H]3O[C@H](CO)[C@@H](O)[C@H](O)[C@@H]3O)cc2)cc1`, the logD at 2 h, 1 µM in series [1] is 0.8. Also, in series [7], the Papp B→A turned out to be 0.87 ×10⁻⁶ cm/s. Further, the figures for the dissociation constant Kd in [8] and in [10] were 4.3 nM and 2.9 nM, respectively. In addition, the Papp A→B in series [14] turned out to be 1.1 ×10⁻⁶ cm/s. In addition, in series [19], the solubility (kinetic) at 15 h, 500 µM turned out to be 122 µg/mL (≈ 313 µM).
Turning to `O=C(c1ccc(-c2ccc(O[C@H]3O[C@H](CO)[C@@H](O)[C@H](O)[C@@H]3O)cc2)cc1)N1CCOCC1`, the logD at 2 h, 1 µM in series [1] amounted to 0.2. The fraction unbound in series [2] is 0.52. Also, the C0 in series [20] came out at 110 µg/mL. The Papp B→A in [7] was determined as 1.3 ×10⁻⁶ cm/s. This compound gave a t1/2 in series [21] of 0.4 h. Further, the Kd in series [8] stood at 5 nM; in series [10] it was 3 nM. Besides, in series [22], the Cmax was determined as 4610 µg/mL. The CL in series [23] is 49.4 mL/h. Moreover, in series [24], the AUC(0-inf) worked out at 25300 ng·h/mL. For the same compound, the apical-to-basolateral permeability (Papp A→B) in [14] was 0.18 ×10⁻⁶ cm/s. In addition, the Vz in series [25] was 28.3 mL. This compound returned a half-life at 10 min, 2 µM in series [16] of more than 1 h. In series [19], this compound came in with a kinetic solubility at 15 h, 500 µM of more than 250 µg/mL.
On to `CS(=O)(=O)c1ccc(-c2ccc(O[C@H]3O[C@H](CO)[C@@H](O)[C@H](O)[C@@H]3O)cc2)cc1`, for which, in series [1], the pH-dependent lipophilicity (logD) at 2 h, 1 µM was determined as 0.4. In addition, the fraction unbound in [2] was 0.01. Further, in series [7], the apparent permeability from basolateral to apical (Papp B→A) stood at 1.76 ×10⁻⁶ cm/s. Further, the equilibrium dissociation constant (Kd) was determined as 3 nM in series [8] and 1.7 nM in [10]. In addition, the Papp A→B in [14] was determined as 0.36 ×10⁻⁶ cm/s. The half-life at 10 min, 2 µM in series [16] was more than 1 h. In addition, the kinetic solubility at 15 h, 500 µM in [19] was 246 µg/mL (≈ 599 µM).
Turning to `CNS(=O)(=O)c1ccc(-c2ccc(O[C@H]3O[C@H](CO)[C@@H](O)[C@H](O)[C@@H]3O)cc2)cc1`, in series [2], the fraction unbound was less than 0.01. Also, in series [20], the C0 was found to be 152 µg/mL. This compound displayed a t1/2 in series [21] of 1.9 h. The Kd in series [8] is 3.5 nM; in series [10] it was 2.7 nM. The same compound gave a Cmax in [22] of 387 µg/mL. The compound further yielded a CL in series [23] of 7.1 mL/h. Besides, in series [24], the total exposure AUC(0-inf) amounted to 175000 ng·h/mL. In series [25], this compound had a Vz of 19.5 mL. In [16], this compound displayed a half-life at 10 min, 2 µM of more than 1 h.
Turning to `OC[C@H]1O[C@H](Oc2ccc(-c3cc(F)c(O)c(F)c3)cc2)[C@@H](O)[C@@H](O)[C@@H]1O`, the logD at 2 h, 1 µM in series [1] amounted to 1.1. Besides, the Papp B→A in series [7] stood at 1.9 ×10⁻⁶ cm/s. The Kd in series [10] stood at 3.7 nM. Moreover, the Papp A→B in series [14] came out at 0.4 ×10⁻⁶ cm/s. Moreover, the pKa in [26] was 6.5. The compound further yielded a kinetic solubility at 15 h, 500 µM in series [19] of more than 150 µg/mL.
Take `O=C(NCCOCCOCCNC(=S)Nc1ccc2c(c1)C(=O)OC21c2ccc(O)cc2Oc2cc(O)ccc21)c1ccc(-c2ccc(O[C@H]3O[C@H](CO)[C@@H](O)[C@H](O)[C@@H]3O)c(Cl)c2)cc1`: the equilibrium dissociation constant (Kd) in series [27] stood at 9.9 nM.
